Compound activity from PubChem.
Compounds with a hit are over-represented: about 1.9% of the library has one in this group of screens.
Rce1 inhib – yeast Rce1p protease inhibitors, primary screen, biochemical, fluorescence, cell-free homogeneous. CAAX prenyl protease 2 (Saccharomyces cerevisiae (strain ATCC 204508 / S288c)), Q03530. yeast membranes, quenched prenylated peptide cleavage fluorescence. calls only. 0.27% of 290,000 active. AID 2563, 2010;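 active means fall in fluorescence gain of 50% or more versus controls, with final raw signal at or below 3038400; inconclusive means same 50% fall but final raw signal above 3038400; inactive means fall in fluorescence gain under 50%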
Target sequence (Q03530 whole entry, looked up): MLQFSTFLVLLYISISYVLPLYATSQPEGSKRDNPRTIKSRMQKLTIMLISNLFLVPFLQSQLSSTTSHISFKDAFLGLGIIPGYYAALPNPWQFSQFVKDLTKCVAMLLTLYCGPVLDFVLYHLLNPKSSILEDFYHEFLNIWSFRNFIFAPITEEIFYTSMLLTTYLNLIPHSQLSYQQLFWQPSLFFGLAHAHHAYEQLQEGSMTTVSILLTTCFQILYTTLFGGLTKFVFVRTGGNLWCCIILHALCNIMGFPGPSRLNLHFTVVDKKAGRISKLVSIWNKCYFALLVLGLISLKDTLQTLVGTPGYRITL
Yeast superoxide – reduction of superoxide in aged yeast, primary screen, HTS; S. cerevisiae aged cells, superoxide DHE fluorescence; active compounds read low; 0.18% of 330,000 active; superoxide response (% of plate mean), % at 10 µM;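 active means superoxide response under a set limit, about three screen SD below normal, cut at about 65% in these data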;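 further: yeast aged for seven days with compound at 30 °C before DHE staining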
T cell modulator – modulators of CD8 T cell-vesicle binding, primary screen, mouse 2C CD8+ T cells, flow cytometry. 0.068% of 330,000 active. response (vesicle binding), % at 7 µM. AID 2052, 2009. 2C CD8+ T cell-vesicle binding; active compounds read low;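 active means response, share of CD8 T cells binding vesicles, and their 90th percentile fluorescence all below set limits, cut at about 80% in these data, passing the limit was not always enough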;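 further: values below 100% mean blocked vesicle binding to the CD8+ T cells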
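Also added: QL9-peptide-loaded Drosophila micro-vesicles bearing Ld, ICAM-1 and B7-1; Test system: purified 2C TCR transgenic mouse naive CD8+ T cells; Measured by: cytometric PE anti-B7-1 and Alexa647 anti-CD8 signals after 1% paraformaldehyde fixation; Timing: binding step 1.5 h, 37 °C, antibody labelling 20 min, ice.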
MIN6 prolif – inducers of MIN6 beta-cell proliferation, primary screen, ATP luminescence, uHTS; AID 2380, 2010; MIN6 cells proliferation, ATPlite luminescence, 48 h; cells starved in 0.2% serum; 100% = growth in 10% serum; proliferation, % at 10 µM; 0.29% of 330,000 active;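 active means compounds whose signal lies at least 3.5 SD above the mean of all wells on their plate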
KLK7 zymogen act – proKLK7 zymogen activators, primary screen, biochemical, fluorescence intensity; activation, % at 7 µM; Kallikrein-7 (Homo sapiens), P49862; purified proKLK7, EDANS-DABCYL substrate fluorescence; 100% is mature enzyme control, 0% vehicle; 0.9% of 370,000 active;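 active means activation above the mean of all tested compounds plus 3 SD, computed per campaign excluding outliers beyond control limits, cut at about 13% in these data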
Target sequence (P49862 whole entry, looked up): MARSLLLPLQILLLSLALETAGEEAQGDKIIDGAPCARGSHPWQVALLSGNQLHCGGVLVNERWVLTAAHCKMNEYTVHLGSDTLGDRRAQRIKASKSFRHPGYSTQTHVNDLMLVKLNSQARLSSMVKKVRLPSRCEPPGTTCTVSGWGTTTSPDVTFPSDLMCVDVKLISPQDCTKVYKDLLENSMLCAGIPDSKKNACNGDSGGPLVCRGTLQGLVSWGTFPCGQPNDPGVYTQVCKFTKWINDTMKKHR
V-ATPase pH – regulators of yeast V-ATPase proton pumping, primary screen, pHLuorin cytosolic pH fluorescence. 0.37% of 350,000 active. response, % at 10 µM. S. cerevisiae; in the data active means response mostly above about 7.3%, no sharp cut-off; inactive means mostly below about 5.4%; further: actives read high
proKLK7 act conf – proKLK7 zymogen activators, confirmation, biochemical, fluorescence intensity, triplicate; purified proKLK7, EDANS-DABCYL substrate fluorescence; scaled: vehicle 0, mature enzyme 100; 68% of 3,200 active; activation, % at 7 µM; shares compounds with KLK7 zymogen act;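 active means activation, as change over the incubation, above the mean of all tested compounds plus 3 SD, cut at about 13% in these data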
EDANS-DABCYL int – EDANS-DABCYL substrate optical interference, artefact control for kallikrein-7 zymogen activator project, biochemical, fluorescence intensity, high throughput; shares compounds with KLK7 zymogen act; activation, % at 7 µM; no enzyme, 4 h; solvent 0%, active enzyme control 100%; 80% of 3,200 active; AID 686952, 2013;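 active means activation above the all-compound mean plus 3 SD, ignoring values outside control-based bounds, cut at about 4.8% in these data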;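 further: value is the 4 h activation minus the activation read at time zero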
K7 EDANS ctr – counter-screen for kallikrein-7 activators: EDANS-DABCYL interference, dose response | shares compounds with KLK7 zymogen act | EDANS-DABCYL peptide fluorescence interference, no enzyme | EC50, µM | 20% of 250 active | AID 720493;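 active means compounds that raise the fluorescence signal in this interference counterscreen, with EC50 at or below 10 µM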;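 further: intact quenched peptide substrate alone read at 355 nm excitation and 520 nm emission; signal is fluorescence gain from T0 to T4 after four hours at room temperature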
Hits are given with their value; . = inactive; ? = inconclusive; / = no result shown; + = active, no number.

SMILES | Rce1 inhib | Yeast superoxide | T cell modulator | MIN6 prolif | KLK7 zymogen act | V-ATPase pH | proKLK7 act conf | EDANS-DABCYL int | others
N#Cc1ccccc1S(=O)(=O)N1CCN(C(=O)C2CCCCC2)CC1 | / | . | . | . | . | . | / | /
COC(=O)[C@]12C[C@H](CC(=O)N3CCN(C(=O)C4CC4)CC3)C(=O)N(Cc3ccc(Cl)cc3Cl)C1=C[C@H](C(C)(C)C)O[C@@H]2C | / | / | / | / | . | / | / | /
COc1nc(-c2ccccc2)nnc1-c1ccccc1 | . | / | / | / | . | . | / | /
COC(=O)c1ccc(CNC(=O)CSC(C)C(=O)Nc2cc(C)on2)cc1 (stereo unspecified) | / | . | . | . | . | . | / | /
CCOC(=O)c1cc2ccc(OC(=O)c3ccco3)cc2oc1=O | . | . | / | . | 101 | . | 668 | 659
COc1ccc(NC(=O)C2(C)CCN2Cc2ccc(C(C)C)cc2)cc1OC (stereo unspecified) | / | / | / | / | . | / | / | /
CCN(CC)CCn1nc2c3c(cccc3c1=O)-c1ccccc1-2 | . | . | . | . | 18 | . | . | .
COc1ccc(-c2cc(C(=O)N3CCCC3)c3ccccc3n2)cc1 | . | . | . | . | 21.8 | . | . | .
COc1cccc(CC(=O)NNC(=O)CN(C)S(=O)(=O)c2ccc(C)cc2)c1 | / | . | . | . | . | . | / | /
C=CCN1C(=O)[C@H](CC(=O)N2CCCCC2)[C@@]2(C(=O)OCC)CCCC=C12 | / | / | / | / | . | / | / | /
COc1cc(/C=C2\Oc3cc(O)ccc3C2=O)ccc1O | . | . | . | . | 54.6 | . | 35.8 | 35.5
Cc1cc(C)c(S(=O)(=O)c2ccccc2F)c(=O)[nH]1 | . | . | . | . | . | . | / | /
CCc1ccc(-c2cc(C(=O)NN3CCOCC3)c3ccccc3n2)s1 | . | . | . | . | 49.4 | . | 79.4 | 67.8
COc1ccccc1Oc1coc2c(CN(C)C)c(O)ccc2c1=O | . | . | . | . | 61.7 | . | 63.5 | 68.8
CCOc1ccc(Oc2ccccc2NC(=O)CN2C(=O)NC3(CCCC3)C2=O)cc1 | . | . | . | . | . | . | / | /
O=C1/C(=C/c2cccc([N+](=O)[O-])c2)Oc2cc(O)ccc21 | . | . | . | . | . | . | / | /
COc1ccc(-c2c(C)c3ccc(O)cc3oc2=O)cc1OC | . | . | . | . | 35.8 | . | 68.7 | 73.7
COC(=O)[C@]12C[C@H](CC(=O)N3CCCCC3)C(=O)N(Cc3ccc(Cl)cc3Cl)C1=C[C@H](C(C)(C)C)O[C@@H]2C | / | / | / | / | . | / | / | /
C[C@@H]1CN([C@@H](C)CO)C(=O)c2ccccc2-c2ccccc2CO[C@@H]1CN(C)Cc1ccc(Cl)c(Cl)c1 | / | / | / | / | . | / | / | /
CC(=O)Nc1ccc(Nc2cc(C)c3ccccc3n2)cc1 | . | . | . | . | . | . | / | /
CC(=O)Nc1nc(SCc2ccc(Cl)cc2Cl)n[nH]1 | . | . | . | . | . | . | / | /
C=CCOC(=O)C1=C(C)NC(=O)NC1c1ccc(OC(=O)c2ccco2)c(OC)c1 (stereo unspecified) | . | . | . | . | . | . | / | /
COc1cccc(CNC(=O)c2ccc3c(c2)N(C)CCS3)c1OC | . | . | . | . | 37.6 | . | 68.7 | 47.2 | K7 EDANS ctr=.
CN1CCSc2ccc(C(=O)NCc3ccccc3F)cc21 | . | . | . | . | 29.3 | . | 30.6 | 13.4 | K7 EDANS ctr=.
CN1c2ccccc2-c2nc3ccccc3n2C1c1cccs1 (stereo unspecified) | + | . | . | . | 40.2 | . | . | .
SMILES | Rce1 inhib | Yeast superoxide | T cell modulator | MIN6 prolif | KLK7 zymogen act | V-ATPase pH | proKLK7 act conf | EDANS-DABCYL int | others
Cc1ccccc1C(=O)c1cccn1CC(=O)NCc1ccccc1Cl | . | . | . | . | . | . | / | /
CCOc1ccc(Cl)cc1-c1cc(C(=O)NCc2cc(C(F)(F)F)cc(C(F)(F)F)c2)[nH]n1 | / | / | / | / | . | / | / | /
COCCCn1c(=NC(=O)c2ccncc2)c(C#N)cc2c(=O)n3cccc(C)c3nc21 | . | . | . | . | 15 | . | 30 | 47
CCc1ccc2c(CN3CCN(S(=O)(=O)c4ccc5c(c4)OCCO5)CC3)cc(=O)oc2c1 | . | . | . | . | . | . | / | /
Cc1c(C)c2ccc(O)c(CN3CCN(C)CC3)c2oc1=O | . | . | . | . | 63 | . | 70 | 65
COc1ccc(/C=N\NC(=O)Cc2cccn2C)cc1OCc1ccccc1 | / | / | / | / | . | / | / | /
O=C(NCCCN1CCCC1)c1ccc2c(c1)N(Cc1ccccc1)CCS2 | . | . | . | . | 51 | . | . | .
Cc1cc(C)c(C#N)c(SCC(=O)C2CC2)n1 | . | . | . | . | 88.8 | . | 120.7 | 134.9
Cn1cc([N+](=O)[O-])c(C(=O)Nc2ccc(-c3nc4ccccc4o3)cc2)n1 | . | . | . | . | . | . | / | /
N=c1c(C(=O)NCCN2CCOCC2)cc2c(=O)n3ccccc3nc2n1Cc1ccc(F)cc1 | . | . | . | . | . | . | / | /
COc1cc2c(cc1OC)CN(Cc1cc(=O)n3c(-c4ccccc4)csc3n1)CC2 | . | . | . | . | 33 | . | . | .
COc1cc2c(cc1OC)CN(Cc1cc(=O)n3cc(C)ccc3n1)CC2 | / | . | . | . | 33 | . | 29 | 33
Nc1ccc(-c2ccc(C(=O)O)s2)cn1 | ? | . | . | . | 19.1 | . | 72.9 | 81.8
CCCCOc1ccc(C2(C)NC(=O)N(C)C2=O)cc1 (stereo unspecified) | . | . | . | . | . | . | / | /
CS(=O)(=O)NN1C(=O)c2ccccc2NC1c1c[nH]c2ccccc12 (stereo unspecified) | . | . | . | . | 13.6 | . | . | .
CCCCc1cc(=O)oc2cc(C)cc(OCC(=O)N3CCC(C(=O)O)CC3)c12 | . | . | . | . | 17 | . | 25 | 18 | K7 EDANS ctr=.
CSc1ccccc1NC(=O)c1cc2c(=O)n3ccccc3nc2s1 | . | . | . | . | . | . | / | /
Cc1ccc(S(=O)(=O)NN2C(=O)c3ccccc3NC2c2ccccc2O)cc1 (stereo unspecified) | . | . | . | . | . | . | / | /
COc1cc2ccc(=O)oc2c(O)c1OCC=C(C)C | . | . | . | . | 148 | . | 152 | 151
CN1C(=O)c2ccccc2N(C)C1c1cccc(O)c1 (stereo unspecified) | . | . | . | . | 50 | . | 32 | 35
CCN1CCN(CCCNC(=O)c2ccc3c(c2)N(Cc2ccccc2)CCS3)CC1 | . | . | . | . | 35 | . | . | .
